# Data reported in ChEMBL document CHEMBL4219104, “Bicyclo((aryl)methyl)benzamides as inhibitors of GlyT1” (Bioorg Med Chem Lett, 2018).
# What was measured:
# [1] = Octanol-water partition coefficient, log D of the compound at pH 7.4; format: physicochemical
# Method in brief: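 logD determined empirically as ratio of compound partitioned between octanol and water at pH 7.4.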
# [2] = Equilibrium solubility of the compound in phosphate buffer at pH 7.4 by UV-HPLC analysis; format: physicochemical
# Method in brief: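 Equilibrium solubility determined at pH 7.4.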
# [3] = Volume of distribution at steady state in Sprague-Dawley rat at 3 umol/kg, iv; format: ADME, organism-based; details: in vivo, read-out: Vdss
# [4] = Ratio of drug level in brain to plasma in Sprague-Dawley rat at 3 umol/kg, iv; format: ADME; details: read-out: BPR
# [5] = Cmax in Sprague-Dawley rat at 9 umol/kg, po; format: ADME, organism-based; parameters: dose 9 umol/kg, route oral; details: in vivo
# [6] = Tmax in Sprague-Dawley rat at 9 umol/kg, po; format: ADME, organism-based; details: in vivo
# [7] = Oral bioavailability in Sprague-Dawley rat at 9 umol/kg; format: ADME, organism-based; details: in vivo
# [8] = Ratio of drug level in brain to plasma in sc dosed CD-1 mouse; format: ADME, organism-based; details: read-out: BPR
# Method in brief: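 CD-1 mice dosed subcutaneously; brain and plasma levels compared as brain-to-plasma ratio.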
logD [1],solubility thermodynamic [2] [µM],Structure (SMILES),other results
3.3,–,CN1CC2CCC1(C(NC(=O)c1cccc(C(F)(F)F)c1Cl)c1cccc(Br)c1)CC2 (racemic),–
2.1,–,Cc1cccc(C)c1C(=O)NC(c1cccc(-c2cnn(C)c2)c1)C12CCC(CC1)CN2C (stereo not given),–
0.8,–,Cc1cccc(C)c1C(=O)NC(c1ccccc1)C12CC(CN1)C2 (stereo not given),–
1.6,–,CN1CC2CCC1(C(NC(=O)c1cccc(C(F)(F)F)c1Cl)c1ccccn1)CC2 (racemic),–
–,> 500,CN1CC2CCC1([C@H](NC(=O)c1ccncc1Br)c1ccccc1)CC2,–
3,–,Cc1ccccc1C(NC(=O)c1cccc(C(F)(F)F)c1Cl)C12CCC(CC1)CN2C (racemic),–
1.1,–,CCN1CC2CC1(C(NC(=O)c1c(C)cccc1C)c1ccccc1)C2 (stereo not given),–
1.4,481,CN1CC2CCC1([C@H](NC(=O)c1c(Cl)cncc1Cl)c1ccccc1)CC2,–
0.8,373,Cc1ccnc(C)c1C(=O)N[C@H](c1ccccc1)C12CCC(CC1)CN2C,–
1.3,> 500,CSc1ncccc1C(=O)N[C@H](c1ccccc1)C12CCC(CC1)CN2C,–
2.7,> 482,CN1CC2CCC1([C@H](NC(=O)c1cccc(C(F)(F)F)c1Cl)c1ccccc1)CC2,–
2.7,> 500,CN1CC2CCC1([C@@H](NC(=O)c1cccc(C(F)(F)F)c1Cl)c1ccccc1)CC2,–
2.4,> 500,CN1CC2CCC1([C@H](NC(=O)c1ccnc(C(F)(F)F)c1F)c1ccccc1)CC2,–
1.1,> 500,CN1CC2CCC1([C@H](NC(=O)c1c(Cl)ccnc1Cl)c1ccccc1)CC2,–
2.2,498,CN1CC2CCC1([C@H](NC(=O)c1ccnc(Cl)c1Cl)c1ccccc1)CC2,–
2.3,–,CN1CC2CCC1(C(NC(=O)c1cccc(C(F)(F)F)c1Cl)c1cccnc1)CC2 (racemic),–
3,–,Cc1cccc(C(NC(=O)c2cccc(C(F)(F)F)c2Cl)C23CCC(CC2)CN3C)c1 (racemic),–

logD [1],solubility thermodynamic [2] [µM],Structure (SMILES),other results
2,–,Cc1cccc(C)c1C(=O)NC(c1ccc(S(=O)(=O)CC2CC2)cc1)C12CCC(CC1)CN2C (stereo not given),–
1.5,–,Cc1ccc(C(NC(=O)c2c(C)cccc2C)C23CCC(CC2)CN3C)o1 (stereo not given),–
1.9,> 500,CN1CC2CCC1([C@H](NC(=O)c1c(Cl)cccc1Cl)c1ccccc1)CC2,–
2.9,124,CN1CCCC[C@H]1[C@@H](NC(=O)c1cccc(C(F)(F)F)c1Cl)c1ccccc1,–
2.7,–,CN1CC2CCC1(C(NC(=O)c1cccc(C(F)(F)F)c1Cl)c1ccccc1)CC2 (racemic),–
1.3,–,Cc1cccc(C)c1C(=O)NC(c1ccccc1)C12CCC(CC1)CN2 (stereo not given),–
2,–,CN1CC2CCC1(C(NC(=O)c1cccc(C(F)(F)F)c1Cl)c1ccco1)CC2 (racemic),–
1,> 500,COc1cncc(Cl)c1C(=O)N[C@H](c1ccccc1)C12CCC(CC1)CN2C,–
1.3,462,CN1CC2CCC1([C@H](NC(=O)c1c(N)cccc1Cl)c1ccccc1)CC2,–
1.4,–,Cc1cccc(C)c1C(=O)NC(c1ccncc1)C12CCC(CC1)CN2C (stereo not given),–
2.2,493,CN1CC2CCC1([C@H](NC(=O)c1cccc(Cl)c1Cl)c1ccccc1)CC2,–
0.7,495,COc1cccc(OC)c1C(=O)N[C@H](c1ccccc1)C12CCC(CC1)CN2C,–
2.7,–,COc1ccc(C(NC(=O)c2cccc(C(F)(F)F)c2Cl)C23CCC(CC2)CN3C)cc1 (racemic),–
1.1,–,Cc1cccc(C)c1C(=O)NC(c1ccccc1)C12CC(CN1C)C2 (stereo not given),–
2.4,–,CN1CC2CCC1(C(NC(=O)c1cccc(C(F)(F)F)c1Cl)c1ccncc1)CC2 (racemic),–
1.9,414,Cc1cccc(C)c1C(=O)N[C@H](c1ccccc1)C12CCC(CC1)CN2C,Vd [3]: 1.8 L/kg; Kp [4]: 0.2; Cmax [5]: 2450 nM; Tmax [6]: 1 h; bioavailability [7]: 105%; Kp [8]: 0.4

Structure (SMILES),logD [1],solubility thermodynamic [2] [µM],other results
Cc1cccc(C)c1C(=O)NC(c1ccccc1)C12CCC(CC1)N2C1CC1 (stereo not given),1.1,–,–
CCN1C2CCC1(C(NC(=O)c1c(C)cccc1C)c1ccccc1)CC2 (stereo not given),2.1,–,–
Cc1cccc(C)c1C(=O)NC(c1ccccc1)C12CCC(CC1)N2C(C)C (stereo not given),1.9,–,–
Cc1cccc(C)c1C(=O)NC(c1ccncc1)C12CCC(CC1)N2 (stereo not given),0.9,–,–
Cc1cccc(C)c1C(=O)NC(c1ccccc1)C12CCC(CC1)N2C (stereo not given),1.9,–,–
Cc1cccc(C)c1C(=O)NC(c1ccccc1)C12CCC(CC1)N2 (stereo not given),1.4,–,–
